Calls of active or inactive are those of the source. No cut-off for these calls is given here.
Tests used:
[1] = Induction of TNFalpha level in C57BL/6J mouse BMDM at 1 nM after 16 hrs by ELISA; assay type: functional
In short: (§1)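 C57BL/6J bone marrow cells were differentiated 6 days with 40 ng/mL M-CSF in RPMI with 20% FBS, then seeded at 1 × 10⁶ cells/mL in RPMI with 10% FBS. After 24 h, cells were stimulated for 16 h, with nM concentrations based on compound MW. Supernatant cytokines were measured by ELISA.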

THP-1 [2] = assay: Induction of IL8 expression in human THP1 cells after 18 hrs by ELISA; assay type: functional, cell-based
In short: (§2)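 THP-1 cells in RPMI-1640 with 2 mM L-glutamine, antibiotics, 10% FCS; 10⁵ cells/well differentiated with 200 nM TPA for 24 h. Non-adherent cells washed off, 1 h recovery, then stimulated 18 h at indicated concentrations; E. coli Re-LPS or O111:B4 LPS as reference. DMSO stocks diluted in medium, final DMSO ≤0.01%. Supernatants assayed by ELISA.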

[3] = Cytotoxicity against human DC by propidium iodide staining
In short: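 Immature monocyte-derived DCs were stimulated with compound across a wide concentration range, and cytotoxicity was assessed by propidium iodide staining.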

Homo sapiens [4] = species on record: Homo sapiens; assay: Induction of IL6 release in human DC at 1 ng/ml by Luminex
Homo sapiens [5] = species on record: Homo sapiens; assay: Induction of IL12 release in human DC at 1 ng/ml by Luminex
THP-1 [6] = assay: Induction of TNFalpha expression in human THP1 cells after 18 hrs by ELISA; assay type: functional, cell-based; in short: as §2
Homo sapiens [7] = species on record: Homo sapiens; assay: Induction of TNFalpha release in human DC at 1 ng/ml by Luminex
BMDM = assay: Induction of IL-6 level in C57BL/6J mouse BMDM after 16 hrs by ELISA; assay type: functional
In short: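 Bone marrow flushed from femur and tibia, erythrocytes lysed (0.88% ammonium chloride, 15 min, 37 °C), differentiated 6 days in RPMI/20% FBS with 40 ng/mL M-CSF. Replated at 1 × 10⁶ cells/mL in RPMI/10% FBS, stimulated after 24 h for 16 h. Nanomolar doses calculated from MW. DMSO stocks diluted in medium, final DMSO ≤0.01%. Supernatant IL-6 by ELISA.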

THP-1 [8] = assay: Induction of MCP1 expression in human THP1 cells after 18 hrs by ELISA; assay type: functional, cell-based; in short: as §2
Homo sapiens [9] = species on record: Homo sapiens; assay: Induction of IL10 release in human DC at 1 ng/ml by Luminex
[10] = molecular target: Toll-like receptor 4 (Homo sapiens) (UniProt O00206); assay: Agonist activity at human TLR4 in human THP1 cells assessed as induction of MyD88 signaling after 18 hrs by ELISA; assay type: cell-based; details: THP-1
Sequence of Toll-like receptor 4 (Homo sapiens) (O00206 whole entry): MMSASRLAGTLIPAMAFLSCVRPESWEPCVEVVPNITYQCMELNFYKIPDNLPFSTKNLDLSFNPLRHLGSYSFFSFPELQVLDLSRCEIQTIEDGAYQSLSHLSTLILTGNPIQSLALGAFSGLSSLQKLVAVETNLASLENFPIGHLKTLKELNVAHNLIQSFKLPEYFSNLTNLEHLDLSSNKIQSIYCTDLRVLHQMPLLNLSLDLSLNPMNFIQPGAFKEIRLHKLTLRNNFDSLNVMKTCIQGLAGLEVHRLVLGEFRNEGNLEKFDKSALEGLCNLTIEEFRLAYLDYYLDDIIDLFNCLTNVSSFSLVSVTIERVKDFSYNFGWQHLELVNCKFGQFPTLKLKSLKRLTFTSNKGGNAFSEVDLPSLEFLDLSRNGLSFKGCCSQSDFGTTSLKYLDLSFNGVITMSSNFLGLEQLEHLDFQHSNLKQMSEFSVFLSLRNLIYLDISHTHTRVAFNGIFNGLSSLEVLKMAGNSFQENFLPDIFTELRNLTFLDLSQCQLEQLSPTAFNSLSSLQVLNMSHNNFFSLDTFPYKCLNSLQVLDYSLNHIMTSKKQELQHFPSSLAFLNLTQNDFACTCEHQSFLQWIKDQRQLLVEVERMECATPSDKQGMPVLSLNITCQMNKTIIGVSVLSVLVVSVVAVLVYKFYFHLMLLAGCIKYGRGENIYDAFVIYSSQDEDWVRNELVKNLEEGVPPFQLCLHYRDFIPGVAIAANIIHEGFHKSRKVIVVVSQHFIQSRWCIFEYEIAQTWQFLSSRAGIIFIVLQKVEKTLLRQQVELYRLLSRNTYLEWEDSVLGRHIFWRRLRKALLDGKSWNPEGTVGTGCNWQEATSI
In short: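 THP-1 cells were seeded at 10⁵ per well and differentiated to macrophage-like cells with 200 nM TPA for 24 h. Non-adherent cells were washed off, and the remainder rested 1 h in fresh complete RPMI with 10% FCS. Cells were then stimulated for 18 h, and TNF-α, IL-8 and MCP-1 in the supernatants were measured by ELISA.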

[11] = Induction of IL-6 level in C57BL/6J mouse BMDM at 1 nM after 16 hrs by ELISA; assay type: functional; in short: as §1
[12] = Induction of human DC maturation assessed as upregulation of MHC class 1 at 10 ng/ml after 24 hrs by flow cytometry; assay type: functional
[13] = Induction of human DC maturation assessed as upregulation of CD86 at 10 ng/ml after 24 hrs by flow cytometry; assay type: functional
[14] = Induction of human DC maturation assessed as upregulation of MHC class 2 at 10 ng/ml after 24 hrs by flow cytometry; assay type: functional
[15] = molecular target: Toll-like receptor 4 (Homo sapiens) (UniProt O00206); assay: Agonist activity at human TLR4 expressed in HEK293 cells coexpressed with human MD2/CD14 assessed as activation of NFkappaB signaling at 10 ng/ml after 20 to 24 hrs by NFkappaB reporter assay; assay type: cell-based
In short: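 HEK-Blue hTLR4 cells (HEK293 co-transfected with hTLR4/MD-2/CD14), 25000 per well, were stimulated with compound diluted in DMEM with 10% FCS (final DMSO ≤0.005–0.01%) for 20–24 h at 37 °C, 5% CO2. Secreted SEAP in the supernatant was read with QUANTI-Blue at 650 nm. Data were pooled from n = 3 independent experiments, SEM.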

**Q.** Which Activity [1] does the source give for `CCCCCCCCCCCCCC(=O)O[C@H](CCCCCCCCCCC)CC(=O)N[C@H]1[C@H](OC[C@H]2O[C@H](OP(=O)(O)O)[C@H](NC(=O)C[C@H](O)CCCCCCCCCCC)[C@@H](OC(=O)C[C@H](O)CCCCCCCCCCC)[C@@H]2O)O[C@H](CO)[C@@H](OP(=O)(O)O)[C@@H]1OC(=O)C[C@@H](CCCCCCCCCCC)OC(=O)CCCCCCCCCCCCC` here?
**A.** 2000 pg/mL

**Q.** What does the source list for `CCCCCCCCCCCCCC(=O)O[C@H](CCCCCCCCCCC)CC(=O)O[C@@H]1[C@@H](NC(=O)C[C@@H](CCCCCCCCCCC)OC(=O)CCCCCCCCCCC)[C@@H](O[C@H]2O[C@H](CO)[C@@H](OC(=O)C[C@H](CCCCCCCCCCC)OC(=O)CCCCCCCCCCC)[C@H](O)[C@@H]2OC)O[C@H](CO)[C@H]1OP(=O)(O)O`?
**A.** Activity (THP-1 [2]): inactive; Activity [3]: Non-toxic; Activity [1]: 500 pg/mL; Activity (Homo sapiens [4]): inactive; Activity (Homo sapiens [5]): inactive; Activity (THP-1 [6]): inactive; Activity (Homo sapiens [7]): inactive; Activity (BMDM): Dose-dependent effect; Activity (THP-1 [8]): inactive; Activity (Homo sapiens [9]): inactive

**Q.** For `CCCCCCCCCCCCCC(=O)O[C@H](CCCCCCCCCCC)CC(=O)O[C@@H]1[C@@H](NC(=O)C[C@@H](CCCCCCCCCCC)OC(=O)CCCCCCCCCCC)[C@@H](O[C@H]2O[C@H](COP(=O)(O)O)[C@@H](OC(=O)C[C@H](CCCCCCCCCCC)OC(=O)CCCCCCCCC)[C@H](O)[C@@H]2OC)O[C@H](CO)[C@H]1OP(=O)(O)O`, which Activity [10] is on record?
**A.** Active

**Q.** What about the Activity (THP-1 [2]) of the same molecule?
**A.** Dose-dependent effect

**Q.** And the Activity [3]?
**A.** Non-toxic

**Q.** And the Activity [11]?
**A.** 1500 pg/mL

**Q.** What about the Activity [1] of the same molecule?
**A.** 4000 pg/mL

**Q.** And the Activity (THP-1 [6])?
**A.** Dose-dependent effect

**Q.** What about the Activity (THP-1 [8]) of the same molecule?
**A.** Active

**Q.** What does the source list for `CCCCCCCCCCCCCC(=O)O[C@H](CCCCCCCCCCC)CC(=O)O[C@@H]1[C@@H](NC(=O)C[C@@H](CCCCCCCCCCC)OC(=O)CCCCCCCCCCC)[C@@H](O[C@H]2O[C@H](COP(=O)(O)O)[C@@H](OC(=O)C[C@H](CCCCCCCCCCC)OC(=O)CCCCCCCCCCC)[C@H](O)[C@@H]2OC)O[C@H](CO)[C@H]1OP(=O)(O)O`?
**A.** Activity [10]: Active; Activity (THP-1 [2]): Dose-dependent effect; Activity [12]: Active; Activity [3]: Non-toxic; Activity [11]: 1500 pg/mL; Activity [13]: Active; Activity [14]: Active; Activity [1]: 4000 pg/mL; Activity (Homo sapiens [4]): Active; Activity (Homo sapiens [5]): Active; Activity (THP-1 [6]): Dose-dependent effect; Activity (Homo sapiens [7]): Active; Activity (THP-1 [8]): Active; Activity [15]: Active; Activity (Homo sapiens [9]): Active

From ChEMBL document CHEMBL3352425, “Development of αGlcN(1↔1)αMan-based lipid A mimetics as a novel class of potent Toll-like receptor 4 agonists” (J Med Chem, 2014)
